Results: ChEMBL document CHEMBL1143493, “Synthesis of 2-[3,5-substituted pyrazol-1-yl]-4,6-trisubstituted triazine derivatives as antimalarial agents” (2005)
In brackets after ≈: the same amount, converted by molar mass.

Tested on: Plasmodium falciparum
Test: Minimum inhibitory concentration against Plasmodium falciparum NF-54 after 40 hrs
Type: functional
Procedure, shortened: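 Rieckmann-type microassay. NF-54 is kept in RPMI-1640 with 25 mM Hepes, 1% D-glucose, 0.23% NaHCO3 and 10% heat-inactivated human serum, then synchronized to ring stage with 5% D-sorbitol. Ring-stage parasites at about 1% parasitemia and 3% hematocrit are exposed in duplicate to […] for 36–40 h at 37 °C in a candle jar. Maturation is read on Giemsa smears. MIC is the concentration that completely blocks schizont maturation.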

Structure (SMILES)	MIC
COc1ccccc1CN1CCN(c2nc(N3CCN(Cc4ccccc4OC)CC3)nc(-n3nc(-c4cc(OC)c(OC)c(OC)c4)cc3SC)n2)CC1	50 µg/mL (≈ 65.1 µM)
COc1cc(-c2cc(SC)n(-c3nc(NC4CCCCC4)nc(NC4CCCCC4)n3)n2)cc(OC)c1OC	2 µg/mL (≈ 3.61 µM)
COc1cc(-c2cc(SC)n(-c3nc(N4CCCCC4)nc(N4CCCCC4)n3)n2)cc(OC)c1OC	> 50 µg/mL
COc1cc(-c2cc(SC)n(-c3nc(Nc4ccccc4C)nc(Nc4ccccc4C)n3)n2)cc(OC)c1OC	1 µg/mL (≈ 1.76 µM)
COc1ccccc1CN1CCN(c2nc(N3CCN(Cc4ccccc4OC)CC3)nc(-n3nc(-c4ccc(OC)c(OC)c4)cc3SC)n2)CC1	50 µg/mL (≈ 67.8 µM)
COc1ccc(-c2cc(SC)n(-c3nc(Nc4ccccc4C)nc(Nc4ccccc4C)n3)n2)cc1OC	10 µg/mL (≈ 18.5 µM)
COc1cc(-c2cc(SC)n(-c3nc(N4CCN(c5ccccc5)CC4)nc(N4CCN(c5ccccc5)CC4)n3)n2)cc(OC)c1OC	50 µg/mL (≈ 73.5 µM)
COc1cc(-c2cc(SC)n(-c3nc(N4CCc5ccccc5C4)nc(N4CCc5ccccc5C4)n3)n2)cc(OC)c1OC	> 50 µg/mL
COc1ccc(-c2cc(SC)n(-c3nc(N4CCc5ccccc5C4)nc(N4CCc5ccccc5C4)n3)n2)cc1OC	50 µg/mL (≈ 84.5 µM)
COc1cc(-c2cc(SC)n(-c3nc(N4CCN(Cc5ccccc5)CC4)nc(N4CCN(Cc5ccccc5)CC4)n3)n2)cc(OC)c1OC	50 µg/mL (≈ 70.6 µM)
COc1cc(-c2cc(SC)n(-c3nc(NCc4ccccc4)nc(NCc4ccccc4)n3)n2)cc(OC)c1OC	2 µg/mL (≈ 3.51 µM)
CC1(C)N=C(N)N=C(N)N1c1ccc(Cl)cc1 [CYCLOGUANIL]	64 µg/mL (≈ 254 µM)

Other lines, results leading:

MIC	Structure (SMILES)
2 µg/mL (≈ 3.41 µM)	COc1ccc(-c2cc(SC)n(-c3nc(NCCN4CCOCC4)nc(NCCN4CCOCC4)n3)n2)cc1OC
> 50 µg/mL	COc1cc(-c2cc(SC)n(-c3nc(N4CCOCC4)nc(N4CCOCC4)n3)n2)cc(OC)c1OC
50 µg/mL (≈ 95.5 µM)	COc1ccc(-c2cc(SC)n(-c3nc(NC4CCCCC4)nc(NC4CCCCC4)n3)n2)cc1OC
1 µg/mL (≈ 1.62 µM)	COc1cc(-c2cc(SC)n(-c3nc(NCCN4CCOCC4)nc(NCCN4CCOCC4)n3)n2)cc(OC)c1OC
10 µg/mL (≈ 15.5 µM)	COc1cc(-c2cc(SC)n(-c3nc(NCCCN4CCOCC4)nc(NCCCN4CCOCC4)n3)n2)cc(OC)c1OC
> 50 µg/mL	COc1ccc(-c2cc(SC)n(-c3nc(NCc4ccccc4)nc(NCc4ccccc4)n3)n2)cc1OC
10 µg/mL (≈ 15.4 µM)	COc1ccc(-c2cc(SC)n(-c3nc(N4CCN(c5ccccc5)CC4)nc(N4CCN(c5ccccc5)CC4)n3)n2)cc1OC
10 µg/mL (≈ 20 µM)	COc1ccc(-c2cc(SC)n(-c3nc(N4CCOCC4)nc(N4CCOCC4)n3)n2)cc1OC
10 µg/mL (≈ 20.2 µM)	COc1ccc(-c2cc(SC)n(-c3nc(N4CCCCC4)nc(N4CCCCC4)n3)n2)cc1OC
2 µg/mL (≈ 2.95 µM)	COc1ccc(-c2cc(SC)n(-c3nc(N4CCN(Cc5ccccc5)CC4)nc(N4CCN(Cc5ccccc5)CC4)n3)n2)cc1OC
10 µg/mL (≈ 16.3 µM)	COc1ccc(-c2cc(SC)n(-c3nc(NCCCN4CCOCC4)nc(NCCCN4CCOCC4)n3)n2)cc1OC
